# Screening results deposited in PubChem by Sanford-Burnham Center for Chemical Genomics.
# Apaf-1 inh: inhibitors of human Apaf-1 apoptosome, primary screen, biochemical, DEVD-Rh110 fluorescence, uHTS | inhibition, % at 20 µM | reconstituted apoptosome caspase-3 activity | AID 489030, 2010 | 330,000 tested, 0.71% active | Apoptotic protease-activating factor 1 (Homo sapiens), O14727; active = inhibition of at least 40% at 20 µM;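 also: plate controls were DMSO wells for no effect and DEVD-CHO caspase inhibitor wells for full effect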
#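 Material: reconstituted apoptosome with Apaf-1, cytochrome c, caspase-9, procaspase-3, dATP; medium: pH 7.5 Hepes buffer with CHAPS, BSA, DTT; also added: cytochrome c and DEVD-Rh110 substrate; timing: 30 min plus 50 min, RT; signal: Rh110 fluorescence intensity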
# UBC13 polyUb: UBC13 polyubiquitin chain formation inhibitors, primary screen, biochemical, TR-FRET, uHTS; Ubiquitin-conjugating enzyme E2 N (Homo sapiens), P61088; inhibition, % at 20 µM; 330,000 tested, 0.47% active; in the data active = inhibition above about 45%, passing the limit was not always enough
# Target sequence (P61088 whole entry, looked up): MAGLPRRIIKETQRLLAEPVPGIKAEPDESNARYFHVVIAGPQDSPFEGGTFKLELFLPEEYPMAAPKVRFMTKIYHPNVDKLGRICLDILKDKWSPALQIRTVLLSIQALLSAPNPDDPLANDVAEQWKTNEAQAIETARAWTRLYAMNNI
# Mdm2-MdmX inh: inhibitors of human Mdm2-MdmX association, primary screen, cell-based, luminescence, split luciferase, SaOS-2, uHTS; 330,000 tested, 3% active; Protein Mdm4 (Homo sapiens) + E3 ubiquitin-protein ligase Mdm2 (Homo sapiens), …; AID 485346, 2010; inhibition, % at 8 µM; SaOS-2 split-luciferase Mdm2/MdmX complementation;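 active = inhibition of at least 50% at 8 µM in the primary screen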
# UPR XBP1 act: activators of adaptive XBP1 UPR arm, primary screen, cell-based, CHO-XBP1 luciferase reporter, luminescence, uHTS. IRE1-XBP1 UPR activation; percent of tunicamycin response, DMSO as zero. activation, % at 20 µM. 330,000 tested, 0.33% active;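 active = versus positive control, 20 µM dose yields 30% or more activation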;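 also: 100% = tunicamycin at 10 µg/mL and 0% = DMSO only wells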
#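 Assay system: IRE1-XBP1 luciferase reporter CHO line. Input: 1000 cells/well. Buffer or medium: F12 with 10% serum. Doses: 20 µM, 1% DMSO. Times: overnight seeding at 37 °C, 6 h compound treatment at 37 °C. Technique: Steady-Glo luciferase glow luminescence, 10 min after reagent addition.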
# CHOP UPR activ: activators of apoptotic CHOP UPR arm, primary screen, cell-based, CHO-CHOP luciferase reporter, luminescence, uHTS; 330,000 tested, 0.34% active; UPR activation; percent of tunicamycin response over DMSO baseline; AID 449763, 2010; activation, % at 10 µM;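 active = at 10 µM dose, activation of 40% or more, normalized to positive control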;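 also: 100% = tunicamycin at 10 µg/mL and 0% = DMSO alone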
#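 Test system: CHO-CHOP cells, stable luciferase reporter of PERK-eIF2a-CHOP signalling | Quantity: 500 CHO-CHOP cells per well | Buffer or medium: F12 plus 10% serum | Compound dosing: 10 µM single point, 0.5% DMSO | Schedule: 6 h compound treatment, 37 °C | Signal: Luciferase luminescence | Control set: Tunicamycin high control, DMSO low control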
# Mdm2-MdmX conf: Mdm2-MdmX complex disruptors, retested hits, confirmation, luminescence, single concentration. 10,000 tested, 55% active. Mdm2-MdmX binding, luminescent assay. AID 489028, 2010. inhibition, % at 8 µM. shares compounds with Mdm2-MdmX inh; in the data active = inhibition above about 40%
# FLuc counter: full-length luciferase signal inhibition, confirmation, counter-screen for Mdm2/MdmX interaction inhibitor project, cell-based, single concentration, SaOS-2; SaOS-2 full-length luciferase counterscreen, luminescence; inhibition, % at 8 µM; shares compounds with Mdm2-MdmX inh; 6,200 tested, 77% active;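 active = mean inhibition at 8 µM reaching about 37%, which flags the compound as non-specific, limit read from the data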;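 also: p53-null SaOS-2 cells with luciferase driven by a doxycycline-inducible promoter; compound on cells about two nights before reading with doxycycline added after day one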
# * hit, by the source's call; u = inconclusive; x = no result given. An excerpt weighted towards active compounds, which were near 4.1% of everything screened.
SMILES,Apaf-1 inh,UBC13 polyUb,Mdm2-MdmX inh,UPR XBP1 act,CHOP UPR activ,Mdm2-MdmX conf,FLuc counter
On1c(-c2ccc(Cl)cc2)nc2ccccc21,0,-1,-14,2,1,x,x
COc1ccc(C(CNC(=O)c2cccc(S(=O)(=O)N3CCc4ccccc43)c2)N(C)C)cc1 (configuration not stated),28,30,-13,0,1,x,x
CCOc1ccc(Nc2cc3n(c(=O)n2)CCc2cc(OC)c(OC)cc2-3)cc1,8,-9,51*,13,1,6,x
COc1ccccc1N1CCN(c2ccc3cc(S(=O)(=O)N4CCCCC4)ccc3n2)CC1,12,u,51*,-4,-1,6,x
C#CCOCCOCCOCCNc1nc(N2CCN(C(=O)[C@H](CCCCN)n3cc(CN)nn3)CC2)nc(N2CCN(C(=O)[C@H](CC(N)=O)n3cc(C(N)[C@H](C)CC)nn3)CC2)n1 (some centres not stated),9,37,-6,0,0,x,x
COc1ccc(NS(=O)(=O)c2cccc(NC(=O)c3ccc(S(=O)(=O)N4CCCCCC4)cc3)c2)cc1,9,4,53*,1,8,33,x
O=C(Nc1ccc(C(=O)N2CCOCC2)cc1)c1cnn2c(C(F)F)cc(-c3ccccc3)nc12,16,-12,27,15,0,x,x
CC(C)N(Cc1nnc(-c2ccc(Cl)cc2)o1)C(=O)c1cc2ccccc2o1,18,-1,-14,-3,1,x,x
Cc1cc(=O)oc2cc(OCC(=O)NCCN3CCOCC3)c(Cl)cc12,2,-5,14,2,0,x,x
COc1cccc(/C=N/Nc2nc3ccccc3[nH]2)c1OC,10,-11,-34,0,6,x,x
CC1(C)C[C@H]2C3=CCC4[C@@]5(C)CC[C@H](O)[C@](C)(CO)C5CC[C@@]4(C)[C@]3(C)C[C@H]3O[C@@H]1[C@H](O)[C@]32CO (some centres not stated),-6,-2,10,-3,0,x,x
Cc1nn(Cc2ccccc2)c(Cl)c1/C=C/C(=O)OC(C(=O)NC(N)=O)C(C)C (configuration not stated),-2,2,-12,2,-2,x,x
C#CCOCCOCCOCCNc1nc(N2CCN(C(=O)CCCCCCCCCCNC(=O)Cn3cc(C[C@@H](C)O)nn3)CC2)nc(N2CCN(C(=O)CCCCCCCCCCNC(=O)Cn3cc(C[C@@H](C)O)nn3)CC2)n1,27,37,16,-3,1,x,x
Cn1c(SCC(=O)Nc2ccc(F)cc2)nc2c([nH]c3ccccc32)c1=O,-1,-29,91*,26,10,46*,90*
Cc1nc(-c2ccc(S(=O)(=O)Oc3ccc(Cl)cc3Cl)s2)cs1,6,-2,45,-7,0,x,x
Cc1ccc(Cl)cc1NC(=O)c1cc2ccccc2cc1O,20,4,93*,2,26,97*,52*
Cn1c(=O)n(CC(=O)OCc2ccccc2)c(=O)c2c1nc1n2CCCN1C1CCCCC1,10,6,19,-3,0,x,x
Cn1ccsc1=NC(=O)c1cccc(C#N)c1,9,-4,2,-3,3,x,x
CCC(/C=C1\Sc2ccc(OC)cc2N1CC)=C\c1sc2ccc(OC)cc2[n+]1CCCS(=O)(=O)[O-],9,-20,54*,-2,-2,25,x
CCOc1ccc(-c2cc(CCCC(=O)Nc3cccc(OC)c3)no2)cc1,-3,5,54*,-6,-5,45*,61*
Cc1cc(Oc2nc3c(C)cccn3c(=O)c2/C=C(\C#N)S(=O)(=O)c2ccccc2)ccc1Cl,17,-12,52*,5,10,7,x
CCCCn1c(SCC(=O)Nc2nccs2)nc2ccccc2c1=O,-5,-4,65*,3,6,4,x
O=C(CSc1ccccc1F)NC(=O)c1ccccc1Br,-3,-5,12,-1,0,x,x
C[C@]12C(=O)N(c3ccc(C(F)(F)F)cc3)C(=O)N1[C@@H]1c3ccccc3OC[C@@H]1[C@H]2c1ccccc1,2,-6,50*,-2,1,50*,74*
Cc1cccc2c1-c1sc(C(=O)Nc3ccccc3N3CCN(C)CC3)cc1CO2,8,34,65*,5,1,38,68*
SMILES,Apaf-1 inh,UBC13 polyUb,Mdm2-MdmX inh,UPR XBP1 act,CHOP UPR activ,Mdm2-MdmX conf,FLuc counter
CCOc1ccc(N(Cc2ccc(C(=O)O)cc2)S(=O)(=O)c2ccc(C)cc2)cc1,8,5,18,0,0,x,x
Cc1[nH]n(-c2ccc(Br)cc2)c(=O)c1/C=N/NC(=O)c1ccccc1,16,-29,53*,0,11,52*,47*
COC(=O)c1ccc(C2c3[nH]c4ccccc4c3C[C@H]3C(=O)N(C)CC(=O)N23)cc1 (some centres not stated),10,-1,3,-5,-2,x,x
COc1cc(SC)ccc1C(=O)Nc1ccccn1,2,8,-174,-4,2,x,x
CCN1CCN(c2ccc(S(=O)(=O)N3CCCCC3)cc2NC(=O)c2cc3ccccc3o2)CC1,34,6,62*,0,1,23,x
CCCCC(=NCCc1c(C)[nH]c2ccc(OC)cc12)C1=C(O)CC(c2ccccc2)CC1=O (configuration not stated),1,-3,60*,10,1,54*,66*
O=C(Nc1nnc(C2CC2)o1)c1ccc(S(=O)(=O)N2CCCc3ccccc32)cc1,8,-43,50*,-2,6,44*,71*
CCCCN(c1ccccc1)c1ncnc(N)c1[N+](=O)[O-],2,0,55*,-1,0,83*,52*
C=CCc1cccc(/C=N/NC(=O)CNc2ccccc2)c1O,20,2,56*,2,1,55*,33
CCC(CO)N=CC1=C(O)CC(c2ccccc2)CC1=O (configuration not stated),-15,-3,-5,-2,1,x,x
COc1ccc(C=O)cc1OS(=O)(=O)c1ccc(NC(C)=O)cc1,-9,-3,4,1,0,x,x
Cc1ccc(Cl)cc1N1CCN(C(=O)c2cn(C)c(=O)c3c2c2ccccc2n3C)CC1,27,12,69*,3,1,63*,42*
Cc1cc(SCC(=O)N/N=C/c2ccc(O)cc2O)nc2ccccc12,-2,-14,74*,-5,0,73*,32
CCn1c(SCC(=O)N2CCCc3ccccc32)nc2c1c(=O)n(C)c(=O)n2C,-10,0,19,2,1,x,x
